What was measured:
[1] = Cytotoxicity against african green monkey Vero cells assessed as reduction in cell viability after 24 to 36 hrs by MTS-based CPE reduction assay; conditions: chlorocebus sabaeus
Method in brief: (§1)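 Noninfected Vero or RD cells exposed to serial compound dilutions under the CPE-assay conditions (37 °C, 24-36 h). Viability measured by MTS/PMS absorbance at 498 nm. CC50 is the concentration causing 50% death of noninfected cells.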

Enterovirus A71 [2] = assay: Antiviral activity against Human enterovirus 71 infected in monkey African green Vero cells by MTS-based CPE reduction assay; assay type: functional, organism-based; conditions: Enterovirus A, Vero; read-out: EC50
Method in brief: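 Vero cells (5 × 10^5) seeded, then given serial compound dilutions plus 100 TCID50 EV71. Incubated at 37 °C for 24-36 h until complete CPE in the virus-infected, compound-free control. Viability read by MTS/PMS at 498 nm. EC50 is the concentration inhibiting virus-induced CPE by 50%. At least three repeats.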

[3] = Selectivity index, ratio of CC50 for african green monkey Vero cells to EC50 for Enterovirus 71; assay type: toxicity, cell-based; conditions: read-out: Ratio CC50/EC50
Method in brief: (§2)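 Selectivity index is CC50/EC50, both taken from MTS-based CPE reduction assays in the same cell line (Vero or RD).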

Enterovirus A71 [4] = assay: Antiviral activity against Enterovirus 71 infected in human RD cells after 24 to 36 hrs by MTS-based CPE reduction assay; assay type: functional, organism-based; conditions: Enterovirus A, RD; read-out: EC50
Method in brief: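 RD cells given serial compound dilutions with EV71. Incubated at 37 °C for 24-36 h until full CPE in the virus control. Viability read by MTS/PMS at 498 nm. EC50 is the concentration giving 50% inhibition of virus-induced CPE. At least three independent experiments.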

RD = assay: Cytotoxicity against human RD cells assessed as reduction in cell viability after 24 to 36 hrs by MTS-based CPE reduction assay; assay type: functional; method in brief: as §1
[5] = Selectivity index, ratio of CC50 for human RD cells to EC50 for Enterovirus 71; assay type: toxicity, cell-based; conditions: read-out: Ratio CC50/EC50; method in brief: as §2
Coxsackievirus B1 = assay: Antiviral activity against Human coxsackievirus B1 infected in african green monkey Vero cells after 24 to 36 hrs by MTS-based CPE reduction assay; assay type: functional, organism-based; conditions: Enterovirus B
Method in brief: (§3)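 Vero cells infected with the coxsackievirus B serotype in the presence of serial compound dilutions. CPE reduction read by MTS/PMS absorbance at 498 nm after 24-36 h at 37 °C. EC50 is the concentration giving 50% CPE inhibition. Mean ± standard deviation of at least three independent experiments.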

Coxsackievirus B2 = assay: Antiviral activity against Human coxsackievirus B2 infected in african green monkey Vero cells after 24 to 36 hrs by MTS-based CPE reduction assay; assay type: functional, organism-based; conditions: Enterovirus B; method in brief: as §3
Coxsackievirus B3 = assay: Antiviral activity against Human coxsackievirus B3 infected in african green monkey Vero cells after 24 to 36 hrs by MTS-based CPE reduction assay; assay type: functional, organism-based; conditions: Enterovirus B; method in brief: as §3
Coxsackievirus B4 = assay: Antiviral activity against Human coxsackievirus B4 infected in african green monkey Vero cells by after 24 to 36 hrs MTS-based CPE reduction assay; assay type: functional, organism-based; conditions: Enterovirus B; method in brief: as §3
Coxsackievirus B5 = assay: Antiviral activity against Human coxsackievirus B5 infected in african green monkey Vero cells after 24 to 36 hrs by MTS-based CPE reduction assay; assay type: functional, organism-based; conditions: Enterovirus B; method in brief: as §3
Coxsackievirus B6 = assay: Antiviral activity against Human coxsackievirus B6 infected in african green monkey Vero cells after 24 to 36 hrs by MTS-based CPE reduction assay; assay type: functional, organism-based; conditions: Enterovirus B; method in brief: as §3

CN(C)c1ccc(C(=O)NNc2c(F)cccc2F)cc1 showed a CC50 [1] greater than 275 µM, an EC50 (Enterovirus A71 [2]) of 17.9 µM and a selectivity ratio [3] greater than 15.3. It also gave an EC50 (Enterovirus A71 [4]) of 23.5 µM, a CC50 (RD) greater than 275 µM and a selectivity ratio [5] greater than 11.7.

Work on CCOc1ccc(C(=O)NNc2c(F)cccc2F)cc1 yielded a CC50 [1] greater than 274 µM, an EC50 (Enterovirus A71 [2]) of 66.7 µM and a selectivity ratio [3] greater than 4.1. The EC50 (Enterovirus A71 [4]) was greater than 100 µM.

In the case of CSc1ccc(C(=O)NNc2c(C)cccc2Cl)cc1, the CC50 [1] is reported as 107 µM, the EC50 (Enterovirus A71 [2]) is reported as 6.13 µM and the selectivity ratio [3] is reported as 17.4. It also gave an EC50 (Enterovirus A71 [4]) of 15.4 µM, a CC50 (RD) of 134 µM and a selectivity ratio [5] of 8.7.

With COc1ccc(C(=O)NNc2c(Br)cccc2Br)cc1 the CC50 [1] was greater than 200 µM, the EC50 (Enterovirus A71 [2]) was 3.32 µM and the selectivity ratio [3] was greater than 60.2. For the same compound, the EC50 (Enterovirus A71 [4]) was 2.63 µM, the CC50 (RD) was greater than 200 µM and the selectivity ratio [5] was greater than 76.1.

In the case of CCOc1ccc(C(=O)NNc2c(Cl)cc(Cl)cc2Cl)cc1, the EC50 (Enterovirus A71 [2]) is reported as greater than 100 µM and the EC50 (Enterovirus A71 [4]) is reported as greater than 100 µM.

With CC(C)(C)c1ccc(C(=O)NNc2c(Cl)cccc2Cl)cc1 the CC50 [1] was 30.8 µM, the EC50 (Enterovirus A71 [2]) was 0.47 µM and the selectivity ratio [3] was 65.6. The EC50 (Enterovirus A71 [4]) was 0.85 µM, the CC50 (RD) was 36.7 µM and the selectivity ratio [5] was 43.2.

In the case of CCc1cccc(CC)c1NNC(=O)c1ccc(C(C)(C)C)cc1, the EC50 (Enterovirus A71 [2]) is reported as greater than 100 µM and the EC50 (Enterovirus A71 [4]) is reported as greater than 100 µM.

With Cc1cccc(C)c1NNC(=O)c1ccc(N(C)C)cc1 the CC50 [1] was greater than 282 µM, the EC50 (Enterovirus A71 [2]) was 0.29 µM and the selectivity ratio [3] was greater than 974. For the same compound, the EC50 (Enterovirus A71 [4]) was 0.69 µM, the CC50 (RD) was greater than 282 µM and the selectivity ratio [5] was greater than 411.

Work on O=C(NNc1c(Cl)cccc1Cl)c1ccccn1 yielded an EC50 (Enterovirus A71 [2]) greater than 100 µM and an EC50 (Enterovirus A71 [4]) greater than 100 µM.

In the case of CCc1ccc(C(=O)NNc2c(C)cccc2Cl)cc1, the CC50 [1] is reported as 81.7 µM, the EC50 (Enterovirus A71 [2]) is reported as 6.37 µM and the selectivity ratio [3] is reported as 12.8. It also gave an EC50 (Enterovirus A71 [4]) of 10.5 µM, a CC50 (RD) of 105 µM and a selectivity ratio [5] of 10.

With Cc1cccc(C)c1NNC(=O)c1ccc(C(C)(C)C)cc1 the CC50 [1] was 166 µM, the EC50 (Enterovirus A71 [2]) was 0.17 µM and the selectivity ratio [3] was 978. The EC50 (Coxsackievirus B1) was 0.0016 µM, the EC50 (Coxsackievirus B2) was 0.0016 µM and the EC50 (Enterovirus A71 [4]) was 0.42 µM. It also gave a CC50 (RD) of 188 µM, a selectivity ratio [5] of 454 and an EC50 (Coxsackievirus B3) of 0.09 µM. It also gave an EC50 (Coxsackievirus B4) of 5.62 µM, an EC50 (Coxsackievirus B5) of 3.19 µM and an EC50 (Coxsackievirus B6) of 0.56 µM.

COc1ccccc1C(=O)NNc1c(Br)cccc1Br gave a CC50 [1] of 109 µM, an EC50 (Enterovirus A71 [2]) of 54.2 µM and a selectivity ratio [3] of 2. It also gave an EC50 (Enterovirus A71 [4]) greater than 100 µM.

For COc1ccc(C(=O)NNc2c(C)cccc2C)cc1, the CC50 [1] was greater than 296 µM, the EC50 (Enterovirus A71 [2]) was 12.3 µM and the selectivity ratio [3] was greater than 24. It also gave an EC50 (Enterovirus A71 [4]) of 29 µM, a CC50 (RD) greater than 296 µM and a selectivity ratio [5] greater than 10.2.

Cc1cccc(Cl)c1NNC(=O)c1ccc(N(C)C)cc1 gave a CC50 [1] of 92.8 µM, an EC50 (Enterovirus A71 [2]) of 0.28 µM and a selectivity ratio [3] of 332. For the same compound, the EC50 (Enterovirus A71 [4]) was 0.16 µM, the CC50 (RD) was 106 µM and the selectivity ratio [5] was 682.

Compound Cc1cccc(Cl)c1NNC(=O)c1ccc(C(C)(C)C)cc1 has a CC50 [1] of 49.2 µM, an EC50 (Enterovirus A71 [2]) of 0.79 µM and a selectivity ratio [3] of 62.3. The EC50 (Enterovirus A71 [4]) was 0.97 µM, the CC50 (RD) was 63.2 µM and the selectivity ratio [5] was 65.1.

With COc1cccc(OC)c1NNC(=O)c1ccc(C(C)(C)C)cc1 the CC50 [1] was greater than 244 µM, the EC50 (Enterovirus A71 [2]) was 10.4 µM and the selectivity ratio [3] was greater than 23.4. The EC50 (Enterovirus A71 [4]) was 27.4 µM, the CC50 (RD) was greater than 244 µM and the selectivity ratio [5] was greater than 8.9.

Work on CCCc1ccc(C(=O)NNc2c(F)cccc2F)cc1 yielded a CC50 [1] greater than 276 µM, an EC50 (Enterovirus A71 [2]) of 27.4 µM and a selectivity ratio [3] greater than 10.1. For the same compound, the EC50 (Enterovirus A71 [4]) was 51.4 µM, the CC50 (RD) was greater than 276 µM and the selectivity ratio [5] was greater than 5.4.

Work on COc1ccc(C(=O)NNc2c(F)cccc2F)cc1 yielded a CC50 [1] greater than 288 µM, an EC50 (Enterovirus A71 [2]) of 74 µM and a selectivity ratio [3] greater than 3.9. For the same compound, the EC50 (Enterovirus A71 [4]) was greater than 100 µM.

For CCCc1ccc(C(=O)NNc2c(Br)cccc2Br)cc1, the CC50 [1] was greater than 194 µM, the EC50 (Enterovirus A71 [2]) was 3.54 µM and the selectivity ratio [3] was greater than 54.8. It also gave an EC50 (Enterovirus A71 [4]) of 4.62 µM, a CC50 (RD) greater than 194 µM and a selectivity ratio [5] greater than 42.

Compound CCOc1ccc(C(=O)NNc2c(C)cccc2Cl)cc1 has a CC50 [1] greater than 262 µM, an EC50 (Enterovirus A71 [2]) of 0.39 µM and a selectivity ratio [3] greater than 673. It also gave an EC50 (Enterovirus A71 [4]) of 0.82 µM, a CC50 (RD) greater than 262 µM and a selectivity ratio [5] greater than 319.

Work on Cc1ccc(C(=O)NNc2c(C)cccc2Cl)cc1 yielded a CC50 [1] greater than 291 µM, an EC50 (Enterovirus A71 [2]) of 13 µM and a selectivity ratio [3] greater than 22.5. The EC50 (Enterovirus A71 [4]) was 26.9 µM, the CC50 (RD) was greater than 291 µM and the selectivity ratio [5] was greater than 10.8.

Compound CCCc1ccc(C(=O)NNc2c(Cl)cccc2Cl)cc1 has a CC50 [1] greater than 248 µM, an EC50 (Enterovirus A71 [2]) of 0.42 µM and a selectivity ratio [3] greater than 589. For the same compound, the EC50 (Enterovirus A71 [4]) was 0.44 µM, the CC50 (RD) was greater than 248 µM and the selectivity ratio [5] was greater than 562.

In the case of CC(C)(C)c1ccc(C(=O)NNc2c(F)cccc2F)cc1, the CC50 [1] is reported as 150 µM, the EC50 (Enterovirus A71 [2]) is reported as 2.19 µM and the selectivity ratio [3] is reported as 68.4. For the same compound, the EC50 (Enterovirus A71 [4]) was 4.27 µM, the CC50 (RD) was 184 µM and the selectivity ratio [5] was 43.

Reference: ChEMBL document CHEMBL3779764, “Identification and Structure-Activity Relationships of Diarylhydrazides as Novel Potent and Selective Human Enterovirus Inhibitors” (J Med Chem, 2016)
